Bioassay records: PubChem, The Scripps Research Institute Molecular Screening Center
OXTR ag – agonists of human oxytocin receptor. activation, % at 3 µM. CHO-OTR cells, Fluo-8 calcium fluorescence; normalized: DMSO 0%, oxytocin 100%. AID 2435. P30559. hit rate 0.32% among 320,000;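 active = activation above the mean of all tested compounds plus 3 SD, cutoff set per screening run, cut at about 20% in these data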;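 note: peak over basal fluorescence ratio from a 100 s FLIPR kinetic read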
TRPN1 ag – agonists of zebrafish TRPN1 channel | HEK293 zebrafish TRPN1-YFP, Fluo-8 calcium fluorescence; 100% = response to 87 µM carbachol | activation, % at 3 µM | AID 1424 | hit rate 0.18% among 220,000;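 active = activation above its plate's cutoff, the mean activation of test wells on that plate plus 3 SD, cut at about 19% in these data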;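 note: 0% = DMSO alone and 100% = 87 µM carbachol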
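Assay system: Zebrafish TRPN1-YFP in HEK293 cells | Incubation: Dye loading 1 h at 37 °C, then 30 min room temperature | Measured by: Kinetic Fluo-8 fluorescence, ex 470-495, em 515-575 nm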
TRPML3 ag – activates the human TRPML3 channel. activation, % at 3 µM. HEK293 TRPML3-YFP, Fluo-8 calcium fluorescence; 100% = the carbachol control signal. hit rate 0.29% among 220,000. AID 1448;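 active = activation above its plate's cutoff, the mean activation of the plate's test wells plus 3 SD, cut at about 12% in these data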;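 note: 0% = DMSO only wells and 100% = carbachol wells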
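Material: TRPML3-YFP stable HEK293 cells | Dosing: One concentration, 3 µM nominal, 0.3% DMSO | Timing: 125 s total fluorescence read per well | Technique: Fluo-8 calcium dye fluorescence, ex 470-495, em 515-575 nm | Measure: Percent activation from peak-to-basal fluorescence ratio, scaled between DMSO and carbachol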
OXTR potentiate – human OXTR potentiation | CHO-OTR cells, Fluo-8 calcium fluorescence, potentiator mode; 0% = oxytocin EC15, 100% = EC100 | AID 2445 | hit rate 0.061% among 320,000 | activation, % at 3 µM | P30559;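 active = activation above that plate's cutoff, the mean activation of tested compounds plus 3 SD, cut at about 6.6% in these data, passing the limit was not always enough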;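 note: 100% uses oxytocin at 75 nM as the full agonist control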
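System: human OTR in CHO cells; Also added: sub-maximal oxytocin, roughly EC15; Timing: compound 6 min at room temperature before oxytocin, 100 s read; Technique: Fluo-8 intracellular calcium fluorescence, ex 470-495, em 515-575 nm; Controls: oxytocin EC15 low and EC100 high; Replication: singlicate.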
V1aR counter – activates human V1a receptor in oxytocin agonist counter-screen | CHO-V1R cells, Fluo-8 calcium fluorescence, agonist mode; 0% DMSO, 100% 3 nM vasopressin | P37288 | activation, % at 3 µM | AID 2797 | hit rate 0.25% among 320,000;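 active = activation above the mean activation of all tested compounds plus 3 SD, per screening run, cut at about 20% in these data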;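 note: signal is peak over basal fluorescence ratio across a 100 second FLIPR read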
Target sequence (P37288 whole entry, looked up): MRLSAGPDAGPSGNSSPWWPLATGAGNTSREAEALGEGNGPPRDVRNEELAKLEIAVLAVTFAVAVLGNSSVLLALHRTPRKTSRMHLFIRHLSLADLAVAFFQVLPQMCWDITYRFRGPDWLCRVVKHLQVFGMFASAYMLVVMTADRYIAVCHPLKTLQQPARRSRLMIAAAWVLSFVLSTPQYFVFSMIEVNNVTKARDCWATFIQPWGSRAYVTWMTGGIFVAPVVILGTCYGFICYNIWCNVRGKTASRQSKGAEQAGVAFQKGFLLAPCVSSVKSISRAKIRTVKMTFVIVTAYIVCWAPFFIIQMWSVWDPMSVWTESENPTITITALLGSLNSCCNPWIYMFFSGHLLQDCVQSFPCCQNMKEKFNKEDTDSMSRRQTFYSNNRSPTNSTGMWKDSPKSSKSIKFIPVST
TRPN1 ag 2 – counter-screen for TRPML3 agonists: agonists of zebrafish TRPN1 channel; shares compounds with TRPML3 ag; HEK293 zebrafish TRPN1-YFP, Fluo-8 calcium fluorescence; scaled: carbachol wells 100%, DMSO wells 0%; activation, % at 3 µM; hit rate 10% among 310;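 active = mean activation over replicates above a set limit taken from the earlier TRPN1 channel primary screen, cut at about 19% in these data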;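 note: 100% = carbachol and 0% = 0.3% DMSO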
TRPML3 confirm – confirmation of human TRPML3 channel agonists; shares compounds with TRPML3 ag; HEK293 TRPML3-YFP, Fluo-8 calcium fluorescence; 100% set by carbachol, 0% by DMSO; activation, % at 3 µM; hit rate 80% among 310; AID 1526;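 active = activation above a set limit derived from the earlier primary screen, cut at about 12% in these data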
* hit, by the source's call; · = no result shown. In the library only some 0.58% were active in any assay of this set; here they are far more common.

SMILES	OXTR ag	TRPN1 ag	TRPML3 ag	OXTR potentiate	V1aR counter	TRPN1 ag 2	TRPML3 confirm
COc1ccc(-c2csc(NC(=O)c3ccccc3NS(=O)(=O)c3ccc(F)c(F)c3)n2)cc1	15	17	13*	-9	10	27*	17*
CCOc1ccccc1NC(=O)C1CCN(c2ccc(S(=O)(=O)N3CCCC3)cc2)CC1	0	0	20*	-6	0	1	20*
O=C(CS(=O)(=O)c1cn(Cc2ccc(F)cc2)c2ccccc12)N1CCCCC1	0	-1	0	-10	0	·	·
CCOC(=O)[C@H]1[C@H]2COc3ccc(Br)cc3[C@@H]2N2C(=O)CN(Cc3ccco3)C(=O)[C@@]12C	1	·	·	-4	0	·	·
COc1ccc(C(=O)N(NC(=O)Oc2ccccc2)C(C)(C)C)cc1	-2	0	13*	-4	1	0	0
COc1ccc(C2CC(c3cccs3)=NN2c2ccc(C=O)cc2)cc1 (stereo unspecified)	24*	29*	17*	-9	28*	·	·
Cn1c(CC(=O)c2ccc(Br)cc2)[n+](C)c2ccccc21	0	1	1	-18	2	·	·
CC(NC(=O)COC(=O)CN1C(=O)c2ccccc2C1=O)c1ccccc1 (stereo unspecified)	0	·	·	1	0	·	·
COc1ccccc1N=C1NC(=O)/C(=C/c2ccc(N(C)C)cc2)S1	25*	·	·	-22	24*	·	·
Cc1cc(S(=O)(=O)N2CCCCCC2)c(Cl)cc1Cl	-3	0	26*	-17	-2	-2	27*
O=C(Nc1ccn(-c2ccccc2)n1)c1ccc(S(=O)(=O)N2CCCCCC2)cc1	0	3	53*	-7	2	6	61*
C=CCN(C(=O)C1CC(=O)N(C2CCCC2)C1)c1nc(-c2ccc(S(C)(=O)=O)cc2)cs1 (stereo unspecified)	7	·	·	-10	8	·	·
CCC(Oc1cc(Cl)ccc1Cl)C(=O)NN1C(=O)C2C3CCC(C3=C(C)C)C2C1=O (stereo unspecified)	-1	0	34*	-9	-1	2	73*
CCCNC(=O)Nc1ccc(C(F)(F)F)cc1	1	2	1	-12	2	·	·
COC(=O)CN(c1cc(Cl)ccc1OC)S(=O)(=O)c1ccc(C)cc1	-1	-2	70*	-3	-1	-1	61*
CCCN1C(=O)/C(=C/c2c(NCCCOCC)nc3c(C)cccn3c2=O)SC1=S	·	2	1	·	·	·	·
COc1ccc(NC(=O)c2cc([N+](=O)[O-])ccc2O)cc1	12	17	15*	-16	7	26*	11
CCC(=O)NC(=S)Nc1ccc(N2CCN(C(=O)c3ccc(Cl)cc3)CC2)cc1	8	1	1	-25	7	·	·
Cc1cc(C)c(C(=O)c2ccc(C(=O)N(C(C)C)C(C)C)cc2)c(C)c1	-2	-2	18*	-7	-2	4	74*
Cc1ccc(C)c(CN2CCC(CNC(=O)Nc3ccc(C)c(C)c3)CC2)c1	3	·	·	-20	3	·	·
CC(=O)[C@]1(O)Cc2c(O)c3c(c(O)c2[C@@H](O[C@H]2C[C@H](N)[C@H](O)[C@H](C)O2)C1)C(=O)c1ccccc1C3=O	77*	·	·	-16	40*	·	·
CCCCn1c(SCc2nc(N)nc(N3CCCCC3)n2)nc2c1c(=O)n(C)c(=O)n2C	0	2	1	-7	2	·	·
Cc1ccc(S(=O)(=O)N(C)c2ccc(OCC(=O)Nc3nnc(C4CC4)s3)cc2)cc1	·	0	44*	·	·	1	53*
C=CCOc1ccc(CN(C)c2ccc(S(=O)(=O)N3CCN(C)CC3)cc2[N+](=O)[O-])cc1	12	·	·	-11	12	·	·
CCC(Oc1cc(Cl)ccc1Cl)C(=O)NNC(=O)CCC(=O)O (stereo unspecified)	1	0	1	11	1	·	·
SMILES	OXTR ag	TRPN1 ag	TRPML3 ag	OXTR potentiate	V1aR counter	TRPN1 ag 2	TRPML3 confirm
COc1ccc(CCn2c(-c3cc([N+](=O)[O-])cc([N+](=O)[O-])c3)nc3nc4ccccc4nc32)cc1OC	1	-1	1	12*	-1	·	·
CC(C)(C)S(=O)(=O)/C(C#N)=N/Nc1ccc(Cl)cc1	15	21*	11	-13	11	·	·
CC1=CC(C)(C)N(C(=O)CSc2nnc(-c3ccc(C)cc3)o2)c2ccc(C)cc21	-1	0	62*	-20	0	-2	49*
COc1cc(/C=C/C(=O)OCC(=O)c2ccc(OC(F)F)cc2)ccc1O	34*	·	·	-10	21*	·	·
CCc1ccc(S(=O)(=O)Nc2ccc(O)c3c(=O)cc(-c4ccccc4Cl)oc23)cc1	-2	·	·	-12	-2	·	·
O=S(=O)(Nc1ccccc1N1CCCCC1)c1ccc(F)cc1	-3	-3	31*	2	-1	-2	78*
CCN(CC)CCNc1oc(-c2ccccc2)nc1S(=O)(=O)c1ccccc1	5	·	·	-10	0	·	·
O=[N+]([O-])/C=C\c1ccc(N2CCCC2)c(F)c1	·	11	13*	·	·	27*	23*
Cc1ccc(S(=O)(=O)Nc2ccccc2C(=O)Nc2nc(-c3ccc(F)cc3)cs2)cc1	12	14	12*	-15	10	21*	10
Cc1ccc(C(=O)NC(=S)NNC(=O)c2ccc([N+](=O)[O-])cc2)cc1	10	·	·	-7	4	·	·
Cc1ccc(S(=O)(=O)N2CCC(=O)N(C(COCc3ccccc3)C(C)C)CC2)cc1 (stereo unspecified)	-2	1	1	-5	-1	·	·
Cc1ccccc1-c1cc(C(=O)NCC2CC2)nn1CC1CC(c2cccc([N+](=O)[O-])c2)=NO1 (stereo unspecified)	-1	·	·	-7	-1	·	·
Cc1ccc(S(=O)(=O)N2CC3CCCC2C3)cc1 (stereo unspecified)	-3	1	33*	2	0	0	39*
CCOc1c(S(=O)(=O)N2CCCC2)ccc(Cl)c1Cl	-1	0	19*	-11	-1	0	41*
O=C(C1Cc2ccccc2CN1S(=O)(=O)c1ccc(F)cc1)N1CCCCCC1 (stereo unspecified)	-1	0	40*	1	-2	0	41*
COc1ccc(C(=O)Nc2ccc(S(=O)(=O)N3CCCCC3C)cc2)c(OC)c1OC (stereo unspecified)	3	1	70*	-6	3	1	83*
